Assay outcomes deposited in PubChem by several laboratories.
Only some compounds are listed: those with a hit (about 1.6% of all), similar ones and a draw of the others.
ADAM10 inh – human ADAM10 inhibitors, primary screen, biochemical, QFRET, HTS | recombinant ADAM10, EDANS/DABCYL FRET peptide cleavage, 3 h | Disintegrin and metalloproteinase domain-containing protein 10 (Homo sapiens), O14672 | actives 0.62% (n = 370,000) | inhibition, % at 7 µM | AID 720582, 2013;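 active = inhibition above a per-campaign cutoff equal to the mean of compounds falling between control-based bounds plus 3 SD, cut at about 20% in these data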;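 note: 0% = DMSO wells while the 100% control is not disclosed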
ADAM17 inh – ADAM17 inhibitors, primary screen, biochemical, QFRET; recombinant ADAM17, EDANS/DABCYL FRET peptide cleavage; inhibition, % at 6.95 µM; actives 0.83% (n = 370,000);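 active = inhibition above the mean of compounds lying between control limits plus 3 SD, set per campaign, cut at about 8.5% in these data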;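 note: 0% = DMSO-only wells as the low control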
DDE Tn7 FP inh – inhibitors of Tn7 peptide binding to fibrin DD(E), primary screen, biochemical, fluorescence polarization, human fibrin, Tn7 probe; Fibrinogen beta chain (Homo sapiens), P02675; inhibition, % at 8.3 µM; FP displacement of FITC-Tn7 peptide from fibrin DD(E); 0% = median of compound wells per plate; actives 0.13% (n = 370,000);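 active = inhibition above the mean of compounds falling within the control limits plus 3 SD of them, cut at about 14% in these data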;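 note: 0% = plate median of compound wells and 100% = 10 µM Aha-Tn7 peptide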
Target sequence (P02675 whole entry, looked up): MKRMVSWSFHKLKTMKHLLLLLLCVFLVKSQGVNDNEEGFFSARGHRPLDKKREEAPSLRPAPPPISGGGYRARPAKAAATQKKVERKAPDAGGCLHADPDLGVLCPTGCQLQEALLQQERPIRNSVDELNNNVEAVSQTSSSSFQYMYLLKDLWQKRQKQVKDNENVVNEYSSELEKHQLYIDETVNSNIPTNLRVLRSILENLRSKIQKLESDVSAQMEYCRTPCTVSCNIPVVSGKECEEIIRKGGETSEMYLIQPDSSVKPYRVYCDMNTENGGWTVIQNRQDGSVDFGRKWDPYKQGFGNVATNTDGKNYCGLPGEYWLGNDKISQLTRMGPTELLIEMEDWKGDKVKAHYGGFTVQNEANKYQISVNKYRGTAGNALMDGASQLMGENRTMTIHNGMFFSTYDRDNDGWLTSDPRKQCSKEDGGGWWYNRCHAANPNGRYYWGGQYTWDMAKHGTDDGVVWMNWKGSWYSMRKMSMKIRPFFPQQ
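Assay system: Human clot-derived fibrin DD(E) complex | Buffer or medium: Tris/NaCl/CaCl2 buffer, pH 7.8 | Repeats: One replicate per compound | Benchmarks: Aha-Tn7 high control | Measure: % inhibition scaled between sample-field median and high-control FP | Schedule: 10 min plus 3 h, room temperature | Signal: Fluorescence polarization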
DDE Tn6 FP inh – inhibitors of Tn6 peptide binding to fibrin DD(E), primary screen, biochemical, fluorescence polarization, human fibrin, Tn6 probe | Fibrinogen beta chain (Homo sapiens), P02675 | Fibrin DD(E) TRITC-Tn6 fluorescence polarization displacement | inhibition, % at 8.3 µM | actives 0.21% (n = 370,000);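 active = inhibition above a per-campaign cutoff: mean of compounds within control limits plus 3 SD, cut at about 15% in these data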;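 note: 0% = median of all compound wells on the plate and 100% = blocking peptide control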
MT1-MMP act inh – blockers of MT1-MMP proenzyme processing, primary screen, HT1080 RFP-PRO-GFP cells, GFP/RFP fluorescence; Matrix metalloproteinase-14 (Homo sapiens), P50281; GFP/RFP ratio fluorescence, overnight; percent of plate control window, DMSO zero; GFP/RFP ratio change, % at 20 µM; actives 0.061% (n = 360,000);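 active = GFP/RFP ratio change of at least 30% with cell ATP level not reduced by more than half and red fluorescence within 50% of control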
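Assay system: HT1080 RFP-PRO-GFP cells | Dosing: 20 µM single dose, 1% DMSO | Incubation: Cells overnight before dosing, compound overnight, 37 °C, 5% CO2 | Evaluation: GFP/RFP fluorescence ratio | Control set: DMSO-only wells and HT1080 RFP-L50D-GFP cell wells as references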
ADAM10 confirm – human ADAM10 inhibitors, confirmation, biochemical, QFRET, triplicate; shares compounds with ADAM10 inh; ADAM10 QFRET peptide cleavage, EDANS fluorescence; inhibition, % at 6.95 µM; actives 1% (n = 2,100); AID 743208, 2013;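 active = inhibition above about 20% chosen separately for each screening run, limit read from the data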;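 note: 0% = DMSO wells and 100% = marimastat wells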
ADAM17 ctr – ADAM17 inhibitors, counter-screen for ADAM10 exosite inhibitor project, biochemical, QFRET, high throughput; actives 0.5% (n = 2,100); ADAM17 QFRET peptide cleavage, EDANS fluorescence; shares compounds with ADAM10 inh; inhibition, % at 6.95 µM; AID 743214, 2013;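 active = mean triplicate inhibition above the solvent-only control wells' mean plus 3 SD, cut at about 12% in these data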;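 note: 0% = DMSO wells and 100% = marimastat wells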
* hit, by the source's call; i = inactive; x = no result given.

SMILES | ADAM10 inh | ADAM17 inh | DDE Tn7 FP inh | DDE Tn6 FP inh | MT1-MMP act inh | ADAM10 confirm | ADAM17 ctr
COc1ccc(CNC(=O)[C@H](NC(=O)C2CCN(C(=O)[C@@H](N)CCSC)CC2)C(C)C)cc1 | 82* | -1 | -2 | 3 | 3 | -1 | 0
CCOc1ccc(NC(=O)c2ccc(CN3CCc4ccccc4C3)cc2)cc1 | 20* | 8 | -1 | 6 | -5 | 11 | 5
CC(C)C(=O)N(c1ccc2oc(=O)sc2c1)S(=O)(=O)c1cccs1 | 22* | 3 | -3 | -2 | 4 | 5 | 0
Nc1nc2c(c(=O)[nH]1)CN(Cc1ccccc1)CC2 | -67 | -16 | 2 | 10 | 0 | x | x
CCC[C@H]1[C@@H](NC(=O)c2cccc(N(C)C)c2)CC[C@@]23CCCN2C(=O)CCC[C@@H]13 | -92 | -24 | 8 | 4 | x | x | x
CCCCCCC12C(=Cc3cc4c(cc31)OCCO4)c1cc(OC)c(OC)cc1C(CC(=O)O)N2C(=O)OC (configuration not stated) | i | -381 | -3 | -2 | x | x | x
COC(=O)[C@H](C(C)C)N(Cc1cn(CC2CCCCC2)nn1)S(=O)(=O)c1ccc(F)cc1Br | 4 | 4 | -3 | -12 | x | x | x
C/C(CC(=O)Nc1ccc([N+](=O)[O-])cc1)=N/NC(=O)C1CC12CCC2 (configuration not stated) | 20* | 8 | 2 | 2 | 1 | 2 | 0
CCOC(=O)Nc1ccc(C)cc1NC(=O)OCC | 1 | -1 | -8 | 1 | -3 | x | x
CCCN1CCCc2ccccc21 | 0 | -5 | -1 | -4 | 3 | x | x
Cc1ccc(OCc2n[nH]c(=S)n2C2CCCCC2)cc1 | 11 | 5 | 1 | -2 | -5 | x | x
OCCCn1c(C2CCCN2c2nc(-c3ccc(Cl)cc3)cs2)nc2cc(C(F)(F)F)ccc21 (configuration not stated) | 0 | 3 | -5 | -3 | -4 | x | x
O=S(=O)(Nc1ccc(N=Nc2ccccc2)cc1)c1ccccc1 | 20* | 8 | -5 | 0 | 10 | 7 | 1
C/C(=N\OC(=O)Nc1ccc(Cl)cc1)c1ccc(F)c(F)c1 | 2 | 2 | 8 | 5 | 0 | x | x
COC(=O)C1=C(C)NC(C)=C(C(=O)OCC2CCCO2)C1c1ccc(Cl)c([N+](=O)[O-])c1 (configuration not stated) | 26* | 4 | -2 | -18 | -6 | 2 | 1
COc1ccc(NC(=O)CSc2nc(C)cc(=O)[nH]2)cc1OC | 3 | 4 | 1 | -4 | x | x | x
CCOc1ccc(NC(=O)CN(C)C(=O)CSCc2cccc(C)c2)cc1OCC | 30* | 0 | 1 | -1 | 4 | 6 | 1
COc1ccc(-c2csc(NC(=O)c3c(OC)cccc3OC)n2)cc1 | 30* | 2 | -1 | -9 | -3 | 7 | 1
COC(=O)[C@]12C[C@H](CC(=O)N3CCN(C(=O)c4ccco4)CC3)C(=O)N(Cc3cccc4ccccc34)C1=C[C@H](C1CCCC1)O[C@@H]2C | 21* | 4 | -8 | -4 | x | 5 | 2
Fc1ccc(CNCc2ccco2)cc1 | 20* | 8 | 1 | 11 | 5 | -1 | 0
CCOC(=O)CCC(=O)Nc1cc(S(=O)(=O)N2CCOCC2)ccc1N1CCCCC1 | 22* | -1 | 0 | 7 | x | 0 | 0
COC(=O)[C@]12C[C@H](CC(=O)NCCC(C)C)C(=O)N(Cc3ccco3)C1=C[C@H](COCc1ccccc1)O[C@@H]2C | 53* | -4 | 1 | 2 | x | 1 | 0
Cc1ccc(S(=O)(=O)Nc2ccccc2NS(=O)(=O)c2ccc(C)cc2)cc1 | 22* | 5 | 0 | -3 | -3 | 5 | 1
COc1cc(/C=N/NC(=O)c2cc(O)cc(O)c2)ccc1OC(=O)c1ccccc1 | 10 | 2 | -2 | -20 | 1 | x | x
COC(=O)c1cc(Br)c(=O)n(CCN2CCCCC2)c1 | -5 | -3 | -4 | -3 | 8 | x | x
SMILES | ADAM10 inh | ADAM17 inh | DDE Tn7 FP inh | DDE Tn6 FP inh | MT1-MMP act inh | ADAM10 confirm | ADAM17 ctr
CC1(C)O[C@@H]2[C@H](O1)[C@@H](O)C[C@H]2n1cnc2c(Cl)ncnc21 | -1 | 1 | -8 | -5 | x | x | x
CCc1nc(NCc2ccc3c(c2)OCO3)c2oc3ccccc3c2n1 | 28* | 8 | -1 | -6 | 1 | 6 | 2
CC(C)C[C@@H]1COc2cc(Br)ccc2S(=O)(=O)N1Cc1cn(Cc2ccc(F)cc2)nn1 | -9 | -4 | 2 | 4 | x | x | x
CCC(=O)N(C)C[C@@H]1[C@H](c2ccc(C3=CCCCC3)cc2)[C@H](CO)N1C(=O)CC | 0 | 0 | -5 | 7 | x | x | x
CCCCNC(=O)O[C@H]1CC[C@@]23CCCN2C(=O)CCC[C@H]3[C@H]1CCC | -2 | -8 | -1 | 2 | x | x | x
CC(C)[C@H]1/C(=C/C2CC2)N2C(=O)C[C@H](c3cccc(C(F)(F)F)c3)N=C2N1Cc1ccc2c(c1)OCO2 | 6 | 1 | -1 | 14 | x | x | x
CCC(=O)c1ccc(OCC(=O)NC2CCCC2)cc1 | -10 | -4 | 6 | 1 | x | x | x
S=c1[nH]nc(CSc2nc3ccccc3s2)n1Cc1ccccc1 | 22* | 1 | -2 | -7 | 2 | -1 | 0
Cc1cc(N2CCN(C(=O)OC(C)(C)C)C[C@H]2C)ccc1N1C[C@@H](C)O[C@@H](C)C1 | -14 | -4 | 1 | 0 | x | x | x
CC(C)C[C@@H]1COc2cc(F)ccc2S(=O)(=O)N1 | -6 | -7 | 0 | -7 | x | x | x
Nc1nc(Cl)cc(N2CCC(c3cc(-c4ccc(Cl)cc4)n[nH]3)CC2)n1 | 32* | 6 | 5 | 6 | 0 | 5 | 2
c1ccc(-n2c(SCc3cccc4ccccc34)nnc2-c2ccncc2)cc1 | 3 | 3 | 0 | -7 | x | x | x
